The values that follow come from PMC2556891 (ACS chemical biology, 2008).

In data set [1] the target is ClC-ec1 (Escherichia coli, UniProt P37019). As to the kind of experiment: Chloride flux assay with ClC-ec1 reconstituted in vesicles. It counts as biochemical.
For data set [2], the target named is T1, ClC-0 (Torpedo marmorata, UniProt P21564).
T1 sequence (P21564 1-805): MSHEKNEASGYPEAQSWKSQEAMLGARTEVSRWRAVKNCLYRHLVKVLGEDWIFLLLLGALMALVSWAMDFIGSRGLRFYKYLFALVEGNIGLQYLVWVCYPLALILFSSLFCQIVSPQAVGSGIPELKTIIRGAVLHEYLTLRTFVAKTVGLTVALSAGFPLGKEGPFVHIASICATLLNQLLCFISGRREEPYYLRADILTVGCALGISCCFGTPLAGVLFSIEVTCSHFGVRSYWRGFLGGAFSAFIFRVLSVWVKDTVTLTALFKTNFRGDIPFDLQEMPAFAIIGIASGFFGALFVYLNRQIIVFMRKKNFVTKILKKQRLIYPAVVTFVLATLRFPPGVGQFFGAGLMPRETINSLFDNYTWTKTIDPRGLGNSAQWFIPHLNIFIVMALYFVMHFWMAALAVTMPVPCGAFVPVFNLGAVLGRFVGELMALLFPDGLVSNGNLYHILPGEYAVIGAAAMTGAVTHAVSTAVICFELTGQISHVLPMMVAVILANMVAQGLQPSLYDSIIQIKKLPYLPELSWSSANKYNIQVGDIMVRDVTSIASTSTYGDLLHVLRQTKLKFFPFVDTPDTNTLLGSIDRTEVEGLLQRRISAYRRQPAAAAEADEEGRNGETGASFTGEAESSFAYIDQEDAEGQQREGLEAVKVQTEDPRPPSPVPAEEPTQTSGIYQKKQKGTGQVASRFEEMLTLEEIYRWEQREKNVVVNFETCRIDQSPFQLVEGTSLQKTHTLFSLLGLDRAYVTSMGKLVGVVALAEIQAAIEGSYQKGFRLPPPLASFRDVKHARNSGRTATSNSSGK
Briefly: ClC-0 currents, inside-out patches from Xenopus oocytes. Particulars: intracellular application, various concentrations. It counts as cell-based. The procedure, abridged: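 Defolliculated Xenopus oocytes injected with 27.5 nL ClC-0 RNA (~500 ng/μL) and kept at 16 °C for 2-7 days. Test compound delivered by microfluidic switching. Holding at 0 mV; every 5 s step to +50 mV (50 ms) then −100 mV (50 ms). Instantaneous −100 mV current taken over time as I/Io; initial inhibition rate fitted; 3-5 oocytes; mean ± SEM.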

In data set [3] the target is T2, ClC-Ka (Homo sapiens, UniProt P51800).
T2 sequence (P51800 1-687): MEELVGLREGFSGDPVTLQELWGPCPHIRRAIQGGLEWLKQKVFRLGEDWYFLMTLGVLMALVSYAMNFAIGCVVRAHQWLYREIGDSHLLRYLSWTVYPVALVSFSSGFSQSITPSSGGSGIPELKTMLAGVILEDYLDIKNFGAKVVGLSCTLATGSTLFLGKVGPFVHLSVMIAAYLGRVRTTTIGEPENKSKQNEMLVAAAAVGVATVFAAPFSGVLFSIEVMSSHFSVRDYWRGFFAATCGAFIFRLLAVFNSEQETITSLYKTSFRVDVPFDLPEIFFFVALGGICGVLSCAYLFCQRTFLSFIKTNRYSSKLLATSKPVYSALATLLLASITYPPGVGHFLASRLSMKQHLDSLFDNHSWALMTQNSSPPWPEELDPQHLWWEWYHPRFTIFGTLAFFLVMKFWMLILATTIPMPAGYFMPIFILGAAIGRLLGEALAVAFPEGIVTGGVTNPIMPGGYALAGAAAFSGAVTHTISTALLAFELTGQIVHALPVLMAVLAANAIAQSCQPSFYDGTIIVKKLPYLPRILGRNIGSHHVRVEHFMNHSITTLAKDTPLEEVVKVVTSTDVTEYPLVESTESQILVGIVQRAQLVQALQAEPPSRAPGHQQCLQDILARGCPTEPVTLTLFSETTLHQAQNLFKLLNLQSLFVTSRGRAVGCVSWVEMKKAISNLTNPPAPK
T2 sequence (Q8WZ55 1-320 Y98A partner): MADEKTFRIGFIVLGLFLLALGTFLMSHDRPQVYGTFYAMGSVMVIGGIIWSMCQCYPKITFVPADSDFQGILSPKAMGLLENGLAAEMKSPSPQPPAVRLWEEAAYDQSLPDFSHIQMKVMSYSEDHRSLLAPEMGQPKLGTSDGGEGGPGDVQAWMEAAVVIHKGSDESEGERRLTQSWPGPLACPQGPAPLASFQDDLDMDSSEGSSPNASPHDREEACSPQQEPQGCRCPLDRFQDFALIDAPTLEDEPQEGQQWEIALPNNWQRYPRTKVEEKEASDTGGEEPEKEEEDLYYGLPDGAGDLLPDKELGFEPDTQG
To be noted: cited from earlier work.

The nature of data set [4]: Stability of DIDS in aqueous solution by reversed-phase HPLC. The data set is classed as physicochemical.
Data set [5] has as its target T1, ClC-0. Particulars: cited from earlier work.
For data set [6], the target named is T3, ClC-Ka N68D (Homo sapiens, UniProt P51800, N68D).
T3 sequence (P51800 1-687 N68D): T2 sequence (P51800 1-687) with N68D
T3 sequence (Q8WZ55 1-320 Y98A partner): T2 sequence (Q8WZ55 1-320 Y98A partner)
Particulars: cited from earlier work.

[7] abbreviates: Hill fit of ClC-ec1 chloride flux inhibition.

Molecules are shown by their SMILES. Where a chain is given by its changes, count along the chain named.

Chain of ClC-ec1 (P37019 whole entry): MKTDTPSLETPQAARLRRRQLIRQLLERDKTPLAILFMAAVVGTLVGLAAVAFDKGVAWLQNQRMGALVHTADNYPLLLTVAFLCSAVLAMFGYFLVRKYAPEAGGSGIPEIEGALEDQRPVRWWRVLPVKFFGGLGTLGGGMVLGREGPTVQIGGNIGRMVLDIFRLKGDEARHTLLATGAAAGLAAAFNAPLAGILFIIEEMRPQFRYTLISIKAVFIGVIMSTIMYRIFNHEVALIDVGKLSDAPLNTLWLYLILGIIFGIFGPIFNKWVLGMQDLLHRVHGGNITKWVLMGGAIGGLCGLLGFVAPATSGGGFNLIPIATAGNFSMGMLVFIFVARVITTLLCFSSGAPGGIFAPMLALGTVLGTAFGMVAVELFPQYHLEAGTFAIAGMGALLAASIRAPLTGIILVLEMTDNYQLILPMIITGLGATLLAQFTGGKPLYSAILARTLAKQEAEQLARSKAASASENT

In the case of `Nc1ccc(C=Cc2ccc(N)cc2S(=O)(=O)O)c(S(=O)(=O)O)c1` [DADS, 4,4′-diaminostilbene-2,2′-disulfonic acid], in data set [1] (at concentrations as high as 2 mM), the “effect on ClC-ec1 activity” value is recorded as “does not affect”. In addition, in data set [2], the “effect on ClC-0” value is reported as “no effect”.

Turning to `O=S(=O)(O)c1cc(N=C=S)ccc1C=Cc1ccc(N=C=S)cc1S(=O)(=O)O` [DIDS, 4,4′-diisothiocyanatostilbene-2,2′-disulfonic acid], in data set [1] (setting [7]), the “(A/Ao)max” value was found to be 1.08 and the Hill coefficient n was 2. Besides, in data set [3], the “reversibility of ClC-Ka inhibition from the extracellular side” value is on record as “slowly reversible”. In addition, the “stability in aqueous solution (reversed-phase HPLC)” value in data set [4] (after 3 h in aqueous solution) is on record as “single peak”. For the same molecule, in data set [4] (after 48 h), the “stability in solution (HPLC)” value was “no DIDS was apparent”. For the same molecule, the “stability in solution (HPLC)” value in data set [4] (within 24 h in solution) was “partially decomposed”. For the same molecule, the “reversibility of ClC-0 inhibition” value in data set [5] is “irreversible”. Also, the “decrease of apparent affinity by N68D mutation in ClC-Ka” value in data set [6] is given as 10 fold.
